Laboratory results published in ChEMBL document CHEMBL2424603, “Design, synthesis, and biological and crystallographic evaluation of novel inhibitors of Plasmodium falciparum enoyl-ACP-reductase (PfFabI)” (J Med Chem, 2013).

How the values were obtained:
L6 = test: Cytotoxicity against rat L6 cells assessed as growth inhibition after 72 hrs by fluorometric analysis; assay type: cell-based; conditions: L6, 72 h
Method in brief: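 Mammalian L6 cell growth inhibition; IC50 taken as the average of at least two independent assays, each run in duplicate.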

[1] = Inhibition of recombinant Plasmodium falciparum FabI using crotonoyl-CoA as substrate assessed as consumption of NADH after 10 mins
Method in brief: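 Recombinant PfFabI inhibition was followed spectrophotometrically. IC50 is the concentration giving 50% inhibition, reported as the mean of three independent experiments.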

[2] = Selectivity index, ratio of IC50 for rat L6 cells to IC50 for chloroquine/pyrimethamine-resistant Plasmodium falciparum K1; assay type: toxicity, cell-based; conditions: rat L6 cells (cytotoxicity) versus Plasmodium falciparum K1, read-out: Ratio IC50
Method in brief: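 Ratio of the rat L6 cell growth-inhibition IC50 to the P. falciparum K1 IC50, calculated per WHO/TDR guidelines. Each cell IC50 is the average of at least two independent assays run in duplicate.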

Plasmodium falciparum [3] = test: Antiplasmodial activity against chloroquine/pyrimethamine-resistant Plasmodium falciparum K1 assessed as growth inhibition after […] by [3H]-hypoxanthine incorporation assay; assay type: functional, organism-based
Method in brief: (§1)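 Tested against the chloroquine- and pyrimethamine-resistant K1 strain, with chloroquine as the standard drug. Growth was read by [3H]hypoxanthine incorporation. IC50 was taken from graphically plotted dose–response curves and averaged over at least two independent assays run in duplicate.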

Fatty acid synthase = target: T1, Fatty acid synthase (Plasmodium falciparum, UniProt Q965D7); test: Inhibition of recombinant Plasmodium falciparum FabZ using crotonoyl-CoA as substrate after 10 mins
T1 sequence (Q965D7 whole entry): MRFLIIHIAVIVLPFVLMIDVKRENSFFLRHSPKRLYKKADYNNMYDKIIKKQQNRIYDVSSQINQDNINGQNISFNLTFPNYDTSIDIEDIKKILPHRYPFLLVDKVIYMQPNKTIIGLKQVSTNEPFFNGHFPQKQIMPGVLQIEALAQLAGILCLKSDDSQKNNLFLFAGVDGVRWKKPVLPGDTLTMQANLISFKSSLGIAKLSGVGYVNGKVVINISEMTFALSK
Method in brief: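 Recombinant enzymes PfFabG and PfFabZ were used. IC50 is the concentration giving 50% inhibition, reported as the mean of three independent experiments.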

[4] = target: T2, 3-oxoacyl-(Acyl-carrier protein) reductase (Plasmodium falciparum (isolate 3D7), UniProt Q8I2S7); test: Inhibition of recombinant Plasmodium falciparum 3D7 FabG using acetoacetyl-CoA as substrate after 10 mins in presence of NADPH
T2 sequence (Q8I2S7 whole entry): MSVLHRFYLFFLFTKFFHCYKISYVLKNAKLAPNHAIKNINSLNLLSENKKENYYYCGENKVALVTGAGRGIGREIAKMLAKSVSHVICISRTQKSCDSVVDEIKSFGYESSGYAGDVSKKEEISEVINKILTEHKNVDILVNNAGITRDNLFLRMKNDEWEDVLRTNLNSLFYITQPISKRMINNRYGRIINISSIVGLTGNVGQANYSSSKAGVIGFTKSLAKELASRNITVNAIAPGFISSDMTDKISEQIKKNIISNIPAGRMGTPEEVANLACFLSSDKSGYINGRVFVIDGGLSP

Plasmodium falciparum [5] = test: Antiplasmodial activity against asexual blood stage form of Plasmodium falciparum assessed as growth inhibition after 72 hrs by [3H]-hypoxanthine incorporation assay; assay type: functional, organism-based; method in brief: as §1
[6] = Inhibition of Plasmodium falciparum FabI using crotonoyl-CoA as substrate by UV-Vis spectrophotometric analysis in presence of NADH
Method in brief: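 Recombinant PfFabI enzyme, spectrophotometric read-out; IC50 (concentration giving 50% inhibition) reported as the mean of three independent experiments.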

O=c1ccc2cc(Oc3ccc(Cl)cc3O)ccc2o1
IC50 (L6): 96.2 µM | IC50 [1]: 0.63 µM | selectivity ratio [2]: 9 | IC50 (Plasmodium falciparum [3]): 10.7 µM

Cc1cc(=O)oc2ccc(Oc3ccc(Cl)cc3O)cc12
IC50 (L6): 35.5 µM | IC50 [1]: 14.2 µM | selectivity ratio [2]: 2.2 | IC50 (Plasmodium falciparum [3]): 15.6 µM

CCc1cc(=O)oc2ccc(Oc3ccc(Cl)cc3O)cc12
IC50 (L6): 142 µM | IC50 [1]: 11 µM | selectivity ratio [2]: 25.6 | IC50 (Plasmodium falciparum [3]): 5.6 µM

O=c1ccc2ccc(Oc3ccc(Cl)cc3O)cc2o1
IC50 (L6): 188 µM | IC50 [1]: 2.7 µM | selectivity ratio [2]: 20.1 | IC50 (Plasmodium falciparum [3]): 9.3 µM

Cc1cc(=O)oc2cc(Oc3ccc(Cl)cc3O)ccc12
IC50 (Fatty acid synthase): > 100 µM | IC50 (L6): 85.9 µM | IC50 [4]: > 100 µM | IC50 [1]: 0.25 µM | selectivity ratio [2]: 9 | IC50 (Plasmodium falciparum [3]): 9.5 µM

CCc1cc(=O)oc2cc(Oc3ccc(Cl)cc3O)ccc12
IC50 (Fatty acid synthase): > 100 µM | IC50 (L6): 84.8 µM | IC50 [4]: > 100 µM | IC50 [1]: 0.27 µM | selectivity ratio [2]: 14.9 | IC50 (Plasmodium falciparum [3]): 5.7 µM

O=c1oc2ccccc2cc1Oc1ccc(Cl)cc1O
IC50 (Fatty acid synthase): > 100 µM | IC50 (L6): 108 µM | IC50 [4]: > 100 µM | IC50 [1]: 5.5 µM | selectivity ratio [2]: 7.2 | IC50 (Plasmodium falciparum [3]): 15 µM

O=c1oc2ccc(O)cc2cc1Oc1ccc(Cl)cc1O
IC50 (Fatty acid synthase): > 100 µM | IC50 (L6): 134 µM | IC50 [4]: > 100 µM | IC50 [1]: 14 µM | IC50 (Plasmodium falciparum [3]): > 15 µM

O=c1oc2cc(O)ccc2cc1Oc1ccc(Cl)cc1O
IC50 (Fatty acid synthase): 16.3 µM | IC50 (L6): 144 µM | IC50 [4]: 99 µM | IC50 [1]: 6 µM | IC50 (Plasmodium falciparum [3]): > 15 µM

O=c1oc2cc(O)cc(O)c2cc1Oc1ccc(Cl)cc1O
IC50 (Fatty acid synthase): 90 µM | IC50 (L6): 128 µM | IC50 [4]: > 100 µM | IC50 [1]: 44 µM | IC50 (Plasmodium falciparum [3]): > 15 µM

Cc1c(Oc2ccc(Cl)cc2O)c(=O)oc2ccccc12
IC50 (Fatty acid synthase): 13 µM | IC50 (L6): 51.5 µM | IC50 [4]: > 100 µM | IC50 [1]: 12 µM | IC50 (Plasmodium falciparum [3]): > 15 µM

Cc1c(Oc2ccc(Cl)cc2O)c(=O)oc2cc(O)ccc12
IC50 (Fatty acid synthase): 28 µM | IC50 (L6): 96.3 µM | IC50 [4]: > 100 µM | IC50 [1]: 15 µM | IC50 (Plasmodium falciparum [3]): > 15 µM

O=c1oc2cc(O)ccc2cc1-c1ccc(Oc2ccc(Cl)cc2O)cc1
IC50 (Fatty acid synthase): 10 µM | IC50 (L6): 41 µM | IC50 [4]: > 100 µM | IC50 [1]: 0.45 µM | selectivity ratio [2]: 5.1 | IC50 (Plasmodium falciparum [3]): 8 µM

O=C(O[C@@H]1Cc2c(O)cc(O)cc2O[C@@H]1c1cc(O)c(O)c(O)c1)c1cc(O)c(O)c(O)c1 [EPIGALOCATECHIN GALLATE]
IC50 (Fatty acid synthase): 0.03 µM

COc1cc([C@@H]2c3cc4c(cc3[C@H](O)[C@H]3COC(=O)[C@H]23)OCO4)cc(OC)c1OC [PODOFILOX]
IC50 (L6): 0.006 µM

Oc1cc(Cl)ccc1Oc1ccc(Cl)cc1Cl [TRICLOSAN]
IC50 (Plasmodium falciparum [5]): 1 µM | IC50 [1]: 0.05 µM | IC50 (Plasmodium falciparum [3]): 1.51 µM | IC50 [6]: 0.05 µM
